Source: PubChem BioAssay
Most compounds without a hit are left out; they make up all but 9.6% or so of the library.
Lmaj promast: reduces viability of Leishmania major promastigotes; resazurin fluorescence viability; inhibition, % at 10 µM; 200,000 compounds, 9% hits; AID 1063; in the data active means inhibition above about 50%;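 further: promastigotes grown with compound for 44 hours at 28 °C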
b-catenin transl: beta-catenin nuclear translocation modulation. HeLa beta-catenin nuclear translocation, immunofluorescence imaging. nuclear translocation activity, % at 5 µM. 190,000 compounds, 0.3% hits;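 active means nuclear translocation activity above 50% at 5 µM, with a well cell count of 50 or more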;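 further: per-cell ratio of nuclear to cytoplasmic median beta-catenin stain intensity; plate controls were DMSO negative control for no effect and GSK-3 inhibitor IX positive control for full effect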
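assay system = human HeLa cells, endogenous beta-catenin | times = compound treatment 24 h, 37°C, 5% CO2 | detection = Anti-beta-catenin immunofluorescence on PFA-fixed, Triton-permeabilized cells, DAPI nuclei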
Ba/F3 V617F tox: lowers viability of Ba/F3 cells expressing EpoR and JAK2V617F; ATP luminescence; inhibition, % at 5.6 µM; 220,000 compounds, 1.1% hits; AID 1446;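 active means inhibition above the campaign mean plus 3 SD over all tested compounds, cut at about 24% in these data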;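 further: cytokine-independent growth of Ba/F3 cells driven by EpoR plus mutant JAK2; 0% = DMSO-treated cells and 100% = JAK inhibitor I control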
APP transl inh: APP translation inhibition | SH-SY5Y APP 5'UTR-luciferase reporter, luminescence | inhibition, % at 2 µM | 190,000 compounds, 0.82% hits | AID 1285;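 active means inhibition above a set limit, derived from the sample mean plus 3 SD, cut at about 45% in these data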
MT stabilizer: microtubule stabilization, imaging screen | HeLa tubulin immunostaining HCS, 24 h; share of cells brighter than vehicle mean+2SD | % tubulin-high responders, % at 10 µM | 200,000 compounds, 0.83% hits;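 active means plate Z-score above 3 for both tubulin-high and condensed-nucleus cell shares, with cell loss under 80%, at 10 µM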;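 further: anti alpha tubulin signal scored within the nucleus-defined area of each cell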
BaF3 tox: reduces parental Ba/F3 cell viability, JAK2V617F counter-screen; CellTiter-Glo ATP luminescence; inhibition, % at 5.6 µM; 220,000 compounds, 1.1% hits; AID 1486;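 active means inhibition above a per-campaign cutoff, the mean inhibition of all tested compounds plus 3 SD, cut at about 27% in these data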;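 further: 0% = DMSO wells and 100% = JAK Inhibitor I control wells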
* = called active by the depositor; nt = no result given.

SMILES	Lmaj promast	b-catenin transl	Ba/F3 V617F tox	APP transl inh	MT stabilizer	BaF3 tox
Cc1ccc(CSCC(=O)Nc2c(C)n(C)n(-c3ccccc3)c2=O)cc1	61*	-2	0	23	6	3
NC(N)=NC(N)=Nc1ccc(SC(F)(F)F)cc1	0	1	75*	16	5	67*
Cc1ccc(NC(=O)c2c(Cl)nc3ccccn23)cc1	-4	-3	0	-103	3	4
CCOc1cccc(-c2nc(C(N)=O)c3[nH]c(=O)n(-c4cccc(Cl)c4)c3n2)c1O	-8	-2	-2	-6	3	2
CC(C)OCCCNC(=O)c1ccncc1	-6	-6	0	5	2	8
COc1ccccc1NC(=S)NCC1CCCO1 (stereo not drawn)	-2	0	-1	6	2	5
CCNC(=S)N1CCn2cccc2C1c1ccc(F)cc1 (stereo not drawn)	-7	1	-3	9	3	5
CC(C)OC(=O)c1ccc(NC(=O)c2ccco2)cc1	56*	0	3	-68	2	5
CCN1CCN(CCOc2cccc(Oc3ccccc3)c2)CC1	95*	-1	0	16	5	7
Cc1ccc(NC(=S)NC(NC(=O)c2ccccc2)C(Cl)(Cl)Cl)c(C)c1 (stereo not drawn)	96*	-2	-4	-5	6	8
Cc1ccc(NC(=O)COC(=O)Cn2cnc3c2c(=O)n(C)c(=O)n3C)c(Cl)c1	-10	-3	-1	-5	7	7
CC1=CC(=C2C(=O)c3ccccc3C2=O)C=C(C)O1	7	-2	-1	-11	6	3
COc1ccc2c(c1)c(C(=O)CN1CCN(Cc3ccccc3)CC1)c(C)n2C	nt	1	2	nt	nt	-4
C/C(=N\NC(=O)c1csc2ccccc12)c1ccc(O)cc1	9	-4	0	33	2	3
COc1cccc(C(=O)NCC(=O)OCC(=O)Nc2cc(OC)c([N+](=O)[O-])cc2C)c1	-2	-1	-4	-4	2	4
CSc1cccc(NC(=S)N(CCCN2CCCC2)Cc2cccs2)c1	99*	nt	1	10	3	5
CSc1ccccc1NC(=O)CSc1nnnn1-c1ccccc1SC	67*	nt	2	-3	2	2
CCCOC(=O)c1cc(-c2ccc(C=O)o2)ccc1Cl	64*	-3	-3	2	8	1
CN1CCC(Oc2ccccc2Sc2ccccc2)CC1	100*	4	-2	-5	4	5
C=CC[n+]1c(-c2ccc(C)cc2)csc1Nc1ccc(NC(C)=O)cc1	-5	3	-1	50*	3	5
CCn1c(NCc2cc(Br)ccc2NS(=O)(=O)c2ccc(C)cc2)nc2ccccc21	100*	-1	-1	2	2	3
CCN(CC)c1nc(-c2ccccn2)nc(-c2ccccc2)c1C#N	71*	-2	-2	2	2	1
Cc1cccc(S(=O)(=O)Nc2ccc(C)c3c2OC(C)(C)C3)c1	12	-2	-4	7	1	1
O=C(N/N=C/c1ccc(-c2ccccc2[N+](=O)[O-])o1)c1cccnc1	95*	-5	0	14	2	0
CCSc1nc2ccccc2[nH]1	10	0	-3	-6	4	4
SMILES	Lmaj promast	b-catenin transl	Ba/F3 V617F tox	APP transl inh	MT stabilizer	BaF3 tox
Cc1ccc(C2CC(c3ccccc3)=NN2C(=S)Nc2ccccc2)o1 (stereo not drawn)	69*	nt	1	4	50*	3
Cc1cc2c(cc1C)C(c1cc(Br)ccc1F)CC(=O)N2 (stereo not drawn)	5	23	1	21	27*	6
Cc1ccc(S(=O)(=O)CC(=O)c2cc(C)c(O)c(C)c2)cc1	4	-2	2	-12	4	2
CCN(CC)CCCOC(=O)c1ccc(OC)cc1O	74*	0	-1	8	3	1
CC(=O)Nc1ccc(/C=N/Nc2nc3ccccc3[nH]2)cc1	100*	-1	6	-20	5	-1
O=C(CN(c1ccc2c(c1)OCCO2)S(=O)(=O)c1ccccc1)NCc1ccc(Cl)cc1	98*	1	5	-13	3	8
